Laboratory results from ChEMBL document CHEMBL3217467, “A structure-activity relationship study on multi-heterocyclic molecules: two linked thiazoles are required for cytotoxic activity” (Medchemcomm, 2013).
Activity calls are given as the source filed them. The calls are words filed in the database; no cut-off is given here.

Tests used:
[1] = system: HCT-116; experiment: Cytotoxicity against human HCT116 cells assessed as growth inhibition after 72 hrs by CCK8 assay; assay type: functional, cell-based; settings: HCT-116, 72 h
Summary of the method: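 HCT-116 cells seeded at 3000/well in DMEM with 10% FBS and left 24 h to adhere at 37°C in CO2. They were then exposed for 72 h to 1, 2, 5, 10, 20, 30 and 40 μM, with 1% DMSO and media-only controls. Readout was CCK-8 reduction, 1 h, absorbance at 450 nm. IC50 was taken from log concentration versus % survival curves; three experiments, quadruplicate points.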

[2] = system: HCT-116; experiment: Cytotoxicity against human HCT116 cells assessed as growth inhibition at 40 uM after 72 hrs by CCK8 assay; assay type: functional; settings: HCT-116, 72 h, read-out: GI
Summary of the method: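 HCT-116 cells seeded at 3000/well in DMEM with 10% FBS and allowed 24 h at 37°C in CO2. They were then treated 72 h at a single 40 uM concentration, with media-only and 1% DMSO controls. Fresh serum-free medium plus CCK-8 was added for 1 h at 37°C, and absorbance read at 450 nm as % cell survival.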

[3] = system: HCT-116; experiment: Induction of apoptosis in human HCT116 cells assessed as chromatin condensation at 10 uM after 24 hrs by Hoechst 33342 staining based microscopic analysis; assay type: functional, cell-based
Summary of the method: (§1)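 HCT 116 cells were plated at 20,000 per dish 24 h before treatment, then given 10 μM compound or 1% (v/v) DMSO control for 24 h. They were fixed in 1.5% glutaraldehyde in PBS for 1 h, washed with PBS, stained with 5 μg/ml Hoechst 33342 and imaged by confocal microscopy.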

[4] = system: HCT-116; experiment: Induction of apoptosis in human HCT116 cells assessed as plasma membrane budding at 10 uM after 24 hrs by Hoechst 33342 staining based microscopic analysis; assay type: functional, cell-based; summary of the method: as §1
[5] = system: HCT-116; experiment: Induction of apoptosis in human HCT116 cells assessed as intact plasma membranes at 10 uM after 24 hrs by Hoechst 33342 staining based microscopic analysis; assay type: functional, cell-based; summary of the method: as §1
[6] = system: HCT-116; experiment: Induction of apoptosis in human HCT116 cells assessed as nuclear condensation at 10 uM after 24 hrs by Hoechst 33342 staining based microscopic analysis; assay type: functional; summary of the method: as §1
[7] = system: HCT-116; experiment: Induction of apoptosis in human HCT116 cells assessed as cell shrinkage and nuclear condensation at 10 uM after 24 hrs by Hoechst 33342 staining based microscopic analysis; assay type: functional; summary of the method: as §1

Work on `COC(=O)c1nc(-c2csc(-c3csc(-c4csc(-c5csc([C@@H](NC(=O)OC(C)(C)C)[C@@H](C)OC(C)(C)C)n5)n4)n3)n2)oc1-c1ccccc1` yielded an IC50 [1] of 18.7 µM and an inhibition of growth at 40 µM [2] greater than 50%.
For `COC(=O)c1nc(-c2csc(-c3csc(-c4coc(-c5coc([C@@H](NC(=O)OC(C)(C)C)[C@@H](C)OC(C)(C)C)n5)n4)n3)n2)oc1-c1ccccc1`, the IC50 [1] was 18.2 µM and the inhibition of growth at 40 µM [2] was greater than 50%.
With `COC(=O)c1coc(-c2coc([C@@H](NC(=O)OC(C)(C)C)[C@@H](C)OC(C)(C)C)n2)n1` the IC50 [1] was greater than 100 µM.
Work on `CCOC(=O)c1csc(-c2csc([C@@H](NC(=O)OC(C)(C)C)[C@@H](C)OC(C)(C)C)n2)n1` yielded an IC50 [1] of 19.4 µM and an inhibition of growth at 40 µM [2] greater than 50%.
With `CCOC(=O)c1csc(-c2coc(-c3coc([C@@H](NC(=O)OC(C)(C)C)[C@@H](C)OC(C)(C)C)n3)n2)n1` the Activity [3] was “Active”, the Activity [4] was “inactive” and the Activity [5] was “Active”. The Activity [6] was 12%.
For `CCOC(=O)c1csc(-c2csc(-c3csc([C@@H](NC(=O)OC(C)(C)C)[C@@H](C)OC(C)(C)C)n3)n2)n1`, the Activity [3] was “Active”, the IC50 [1] was 26.5 µM and the inhibition of growth at 40 µM [2] was greater than 50%. For the same compound, the Activity [4] was “inactive”, the Activity [5] was “Active” and the Activity [7] was 30%.
